Results published in ChEMBL document CHEMBL1143253, “Strongylophorines: natural product inhibitors of hypoxia-inducible factor-1 transcriptional pathway” (J Med Chem, 2008).
Activity calls are given as the source filed them. The calls are words filed in the database; no cut-off is given here.

Assays:
[1] = Decrease in protein expression of HIF1-alpha in human U251-HRE cells under hypoxic condition at 30 uM; assay type: functional, cell-based
In short: (§1)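 U251-HRE cells (1 × 10^5) plated in six-well plates, treated after 24 h for 4 h under hypoxia; normoxic and compound-free hypoxic lanes included. Lysis in PBS/0.1% NP-40 with sonication, 100 µg protein on 12.5% polyacrylamide gels. Probed with monoclonal anti-HIF-1α and anti-VEGF (1:500), β-tubulin (1:10000) loading control, HRP anti-mouse secondary, ECL detection.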

[2] = Cytotoxicity against human U251-HRE cells at 100 uM after 16 hrs by MTT assay; assay type: functional
In short: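 U251-HRE glioma cells seeded 10000/well, left 24 h, then exposed to compound 16 h at 37 °C under normoxia (the hypoxic arm ran 24 h in a hypoxic incubator). Medium replaced with fresh medium plus 20 µL MTT (1.5 mg/mL) for 3 h, formazan dissolved in DMSO, absorbance read at 570 nm. Percent cytotoxicity from treated vs control A570; triplicate, SE.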

[3] = target: T1, Hypoxia inducible factors; HIF-1-alpha, HIF-2-alpha (Homo sapiens, UniProt Q16665+Q99814); test: Inhibition of hypoxia-induced HIF1 transcriptional activation in human U251-HRE cells by luciferase reporter assay; assay type: cell-based
In short: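 Stably transfected U251 glioma cells carrying a luciferase reporter driven by three HRE copies, seeded 10000/well and grown 24 h. Compounds in 2-propanol were tested at 1–100 µM for 16 h at 1% O2/5% CO2/94% N2. Cells were lysed and Bright-Glo luminescence read, normalized to vehicle, with ≥15-fold hypoxic induction required. EC50 derived from dose–response; triplicate.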

[4] = target: T1, Hypoxia inducible factors; HIF-1-alpha, HIF-2-alpha; test: Inhibition of hypoxia-induced HIF1 transcriptional activation in human U251-pGL3 cells at 30 uM by luciferase reporter assay; assay type: cell-based
In short: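 Counter-screen in U251-pGL3 cells, where firefly luciferase is driven by the SV40 promoter/enhancer, run in parallel with the HRE reporter assay. Cells incubated with compound under hypoxia (1% O2), then lysed and luciferase luminescence read. Data normalized to vehicle; triplicate.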

[5] = Decrease in protein expression of VEGF in human U251-HRE cells under hypoxic condition at 30 uM; assay type: functional, cell-based; in short: as §1
[6] = tested on: MDA-MB-231; test: Antiinvasive activity against human MDA-MB-231 cells; assay type: functional, cell-based

Row | SMILES | Activity [1] | inhibition at 100 µM [2] | EC50 [3] | Activity [4] | Activity [5] | EC50 [6]
1 | C[C@@]12CC[C@H]3[C@]4(CCC[C@]3(C)C(=O)OC4)[C@H]1CC[C@]1(C)Oc3ccc(O)cc3C[C@@H]21 | Active | 17% | 8 µM | inactive | Active | 
2 | C[C@@]12CC[C@H]3[C@]4(CCC[C@]3(C)C(=O)OC4)[C@H]1CC[C@](C)(O)[C@H]2Cc1cc(O)ccc1O | Active |  | 6 µM | inactive | Active | 16 µM
3 | C[C@@]12CC[C@H]3[C@](C)(CCC[C@]3(C)C(=O)O)[C@H]1CC[C@]1(C)Oc3ccc(O)cc3C[C@@H]21 | Active |  | 13 µM | inactive | Active | 
